Source: ChEMBL document CHEMBL4334543, “Scaffold Hopping-Driven Optimization of 4-(Quinazolin-4-yl)-3,4-dihydroquinoxalin-2(1H)-ones as Novel Tubulin Inhibitors” (ACS Med Chem Lett, 2020)
In brackets after ≈: the same amount, converted by molar mass. Activity calls are given as the source filed them. No cut-off for these calls is given here.

Key:
[1] = test system: MDA-MB-231; assay: Cell cycle arrest in human MDA-MB-231 cells assessed as increase in accumulation of G2/M phase at 3 times of antiproliferative IC50 incubated for 24 hrs by propidium iodide based flow cytometry; format: functional
In short: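 Cells were fixed in EtOH, stained with propidium iodide in the presence of RNase, and analysed by flow cytometry. Cell count was plotted against linear PI fluorescence.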

[2] = Antiproliferative activity against human KBVIN cells assessed as reduction in cell viability incubated for 72 hrs by SRB assay; format: functional
In short: (§1)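 Sulforhodamine B assay across a human tumor cell line panel, with CA-4 run in parallel as positive control. GI50 is the concentration giving 50% growth inhibition, read from dose–response curves. Values are mean ± SD of at least three independent experiments.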

[3] = test system: KB; assay: Antiproliferative activity against human KB cells assessed as reduction in cell viability incubated for 72 hrs by SRB assay; format: functional; in short: as §1
[4] = test system: MDA-MB-231; assay: Antiproliferative activity against human MDA-MB-231 cells assessed as reduction in cell viability incubated for 72 hrs by SRB assay; format: functional; settings: MDA-MB-231, 72 h; in short: as §1
[5] = test system: A549; assay: Antiproliferative activity against human A549 cells assessed as reduction in cell viability incubated for 72 hrs by SRB assay; format: functional; settings: A549, 72 h; in short: as §1
[6] = test system: MCF7; assay: Antiproliferative activity against human MCF7 cells assessed as reduction in cell viability incubated for 72 hrs by SRB assay; format: functional; settings: MCF7, 72 h; in short: as §1
[7] = test system: MDA-MB-231; assay: Inhibition of tubulin polymerization in human MDA-MB-231 cells at 3 times of antiproliferative IC50 incubated for 24 hrs by DAPI staining based confocal fluorescence microscopy; format: functional, cell-based
In short: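 Cells were fixed in 4% PFA/PBS, immunostained for α-tubulin and counterstained with DAPI. Microtubule networks were imaged by confocal fluorescence microscopy as projections of 15–20 confocal images.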

[8] = Potency index, ratio of GI50 of paclitaxel to GI50 of compound for antiproliferative activity against human KBVIN cells assessed as reduction in cell viability incubated for 72 hrs by SRB assay; format: functional
[9] = Lipophilicity, logP of compound incubated for 24 hrs with stirrer and measured after overnight by HPLC-UV analysis; format: physicochemical
[10] = Solubility of compound at pH 7.4 incubated for 4 hrs by HPLC-UV analysis; format: physicochemical; settings: buffer

## COc1ccc2c(c1)NC(=O)CN2c1ncnc2ncccc12
[1]
  Activity: Active
[2]
  GI50: 0.65 µM
[3]
  GI50: 0.48 µM
[4]
  GI50: 2.29 µM
[5]
  GI50: 0.566 µM
[6]
  GI50: 1.2 µM

## COc1ccc2c(c1)NC(=O)CCN2c1nc(C)nc2ccccc12
[1]
  Activity: Active
[2]
  GI50: 0.696 µM
[3]
  GI50: 0.725 µM
[4]
  GI50: 0.095 µM
[5]
  GI50: 0.838 µM
[6]
  GI50: 0.933 µM

## COc1ccc(/C=C\c2cc(OC)c(OC)c(OC)c2)cc1O [COMBRETASTATIN A4]
[1]
  Activity: Active
[2]
  GI50: 0.0038 µM
[3]
  GI50: 0.0036 µM
[4]
  GI50: 0.0082 µM
[5]
  GI50: 0.0055 µM
[6]
  GI50: 0.084 µM
[7]
  inhibition: Active

## COc1ccc2c(c1)NC(=O)CN2c1nccc2c1NC=CN2
[2]
  GI50: > 40 µM
[3]
  GI50: > 40 µM
[4]
  GI50: > 40 µM
[5]
  GI50: > 40 µM
[6]
  GI50: > 40 µM

## CC(=O)O[C@H]1C(=O)[C@@]2(C)[C@H]([C@H](OC(=O)c3ccccc3)[C@]3(O)C[C@H](OC(=O)[C@H](O)[C@@H](NC(=O)c4ccccc4)c4ccccc4)C(C)=C1C3(C)C)[C@]1(OC(C)=O)CO[C@@H]1C[C@@H]2O [PACLITAXEL]
[2]
  GI50: 1.96 µM
[3]
  GI50: 0.0041 µM
[4]
  GI50: 0.0052 µM
[5]
  GI50: 0.0024 µM
[6]
  GI50: 0.0083 µM

## COc1ccc2c(c1)NC(=O)CN2c1nc(OC)nc2cc(OC)c(OC)cc12
[1]
  Activity: Active
[2]
  GI50: 0.919 µM
[3]
  GI50: 0.506 µM
[4]
  GI50: 0.76 µM
[5]
  GI50: 0.544 µM
[6]
  GI50: 0.968 µM

## COc1ccc2c(c1)NC(=O)CCCCN2c1nc(C)nc2ccccc12
[2]
  GI50: > 10 µM
[3]
  GI50: > 10 µM
[4]
  GI50: > 10 µM
[5]
  GI50: > 10 µM
[6]
  GI50: > 10 µM

## CNc1nc(N2CC(=O)Nc3cc(OC)ccc32)c2cc(OC)c(OC)cc2n1
[1]
  Activity: Active
[2]
  GI50: 0.506 µM
[3]
  GI50: 0.051 µM
[4]
  GI50: 0.074 µM
[5]
  GI50: 0.054 µM
[6]
  GI50: 0.084 µM

## COc1ccc2c(c1)NC(=O)CN2c1cc(C)nc2ccccc12
[8]
  RatioGI50: 340
[1]
  Activity: Active
[2]
  GI50: 0.0048 µM
[3]
  GI50: 0.0046 µM
[9]
  logP at 24 h: 2.96
[4]
  GI50: 0.008 µM
[10]
  solubility at 4 h: 10.9 µg/mL (≈ 34.1 µM)
[5]
  GI50: 0.0054 µM
[7]
  inhibition: Active

## COc1ccc2c(c1)NC(=O)CN2c1nccc2nccnc12
[2]
  GI50: 0.638 µM
[3]
  GI50: 0.777 µM
[4]
  GI50: 0.915 µM
[5]
  GI50: 0.617 µM
[6]
  GI50: 0.908 µM

## COc1ccc2c(c1)NC(=O)CCCN2c1nc(C)nc2ccccc12
[2]
  GI50: 5.56 µM
[3]
  GI50: 5.7 µM
[4]
  GI50: 9.7 µM
[5]
  GI50: 5.9 µM
[6]
  GI50: 10.5 µM

## COc1ccc2c(c1)NC(=O)CN2c1ncnc2ccc(Br)cc12
[8]
  RatioGI50: 340
[1]
  Activity: Active
[2]
  GI50: 0.005 µM
[3]
  GI50: 0.005 µM
[4]
  GI50: 0.0096 µM
[5]
  GI50: 0.0055 µM
[6]
  GI50: 0.0094 µM

## COc1ccc2c(c1)NC(=O)CN2c1nc(NCCCO)nc2cc(OC)c(OC)cc12
[2]
  GI50: > 10 µM
[3]
  GI50: 0.516 µM
[4]
  GI50: 0.82 µM
[5]
  GI50: 0.997 µM
[6]
  GI50: 0.95 µM

## COc1ccc2c(c1)NC(=O)CN2c1nc(Cl)nc2cc(OC)c(OC)cc12
[1]
  Activity: Active
[2]
  GI50: 0.065 µM
[3]
  GI50: 0.045 µM
[4]
  GI50: 0.076 µM
[5]
  GI50: 0.05 µM
[6]
  GI50: 0.082 µM

## COc1ccc2c(c1)NC(=O)CN2c1nc(Cl)nc2cccnc12
[8]
  RatioGI50: 340
[1]
  Activity: Active
[2]
  GI50: 0.0057 µM
[3]
  GI50: 0.0056 µM
[4]
  GI50: 0.0077 µM
[5]
  GI50: 0.0053 µM
[6]
  GI50: 0.0084 µM

## COc1ccc2c(c1)C(=O)NCCN2c1nc(C)nc2ccccc12
[2]
  GI50: > 2 µM
[3]
  GI50: > 2 µM
[4]
  GI50: > 2 µM
[5]
  GI50: > 2 µM
[6]
  GI50: > 2 µM
